# Test system: Schistosoma mansoni
# Test: Concentration required to kill 50% of 21 day old worms 5 days after drug treatment.
# Type: functional, organism-based
# Conditions: Puerto Rican, 120 h
# Method in brief: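 Juvenile S. mansoni (Puerto Rican strain) were perfused from CD1 mice 3 weeks post-infection and washed. They were cultured 6–8 per well in 200 µL DMEM with 2 mM glutamine, penicillin/streptomycin and 10% FCS at 37 °C, 5% CO2. Viability of individual worms was scored on day 5 after dosing (120 h).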
row,SMILES,EC50 [µM]
1,CC(C)Cn1cc(-c2cn3c(-c4ccc(O)cc4)cnc3cn2)cn1,> 25
2,CC(C)Oc1cccc(-c2ccc3nnc(-c4ccnc(C(F)(F)F)c4)n3c2)c1,> 25
3,Oc1ccc(-c2cnc3cnc(-c4cccc(C(F)(F)F)c4)cn23)c(Cl)c1,4.26
4,CC(C)Oc1cccc(-c2ccc3nnc(-c4cccc(C#N)c4)n3c2)c1,> 25
5,CC(C)Oc1cccc(-c2cn3c(-c4ccc(F)cc4)cnc3cn2)c1,> 25
6,OCCc1cccc(-c2cn3c(-c4ccc(O)cc4)cnc3cn2)c1,> 25
7,COc1cc(-c2nnc3ccc(-c4cccc(OC(C)C)c4)cn23)ccn1,> 25
8,CC(=O)c1ccc(F)c(-c2cn3c(-c4ccc(O)cc4)cnc3cn2)c1,> 25
9,COc1ccc(-c2cnc3cnc(-c4cnn(CCN5CCOCC5)c4)cn23)c(C)c1,> 25
10,CN(C)C(=O)c1cccc(-c2cn3c(-c4ccc(O)cc4)cnc3cn2)c1,> 25
11,COc1ccc(-c2cnc3cnc(-c4ccccn4)cn23)cc1,> 25
12,COc1ccc(-c2cnc3cnc(-c4ccc5c(c4)OCCO5)cn23)cc1,> 25
13,COc1cccc(-c2cn3c(-c4ccc(O)cc4)cnc3cn2)n1,> 25
14,CC(C)Oc1cccc(-c2cn3c(-c4ccc5cn[nH]c5c4)cnc3cn2)c1,> 25
15,CC(C)c1cccc(-c2ccc3nnc(-c4ccc(O)cc4)n3c2)c1,> 25
16,COc1ncc(-c2cnc3cnc(-c4cccc(OC(C)C)c4)cn23)cn1,> 25
17,NC(=O)c1cccc(-c2cn3c(-c4ccc(O)cc4)cnc3cn2)c1,> 25
18,COc1ccc(-c2nnc3ccc(-c4ccc5[nH]ncc5c4)cn23)cc1OC,> 25
19,Oc1ccc(-c2cnc3cnc(-c4cnn(CC5CC5)c4)cn23)cc1,> 25
20,CC(C)c1ccccc1-c1cn2c(-c3ccc(O)cc3)cnc2cn1,16.6
21,Cc1ccc(-c2nnc3ccc(-c4cccc(OC(C)C)c4)cn23)cn1,> 25
22,CC(C)c1cccc(-c2ccc3nnc(-c4cnn(C)c4)n3c2)c1,> 25
23,COc1ccc(-c2nnc3ccc(-c4cccc(Cl)c4)cn23)cc1OC,> 25

row,SMILES,EC50 [µM]
1,COc1cc(-c2ccc3nnc(-c4ccc(OC)c(OC)c4)n3c2)ccn1,> 25
2,COc1ccc(-c2nnc3ccc(-c4cnn(CCN5CCOCC5)c4)cn23)cc1OC,> 25
3,COc1cccc(-c2cn3c(-c4ccc5c(c4)CCO5)cnc3cn2)c1,> 25
4,CC(=O)c1cccc(-c2cn3c(-c4ccc(O)cc4)cnc3cn2)c1F,> 25
5,COc1cccc(-c2cnc3cnc(-c4cccc(OC(C)C)c4)cn23)n1,> 25
6,COc1cccc(-c2cn3c(-c4ccc(OC)c(F)c4)cnc3cn2)c1,24.2
7,CC(=O)Nc1cccc(-c2cn3c(-c4ccc(O)cc4)cnc3cn2)c1,> 25
8,Cn1ccc(-c2cn3c(-c4ccc(O)cc4)cnc3cn2)n1,> 25
9,COc1ccc(-c2nnc3ccc(-c4cccc(CO)c4)cn23)cc1OC,> 25
10,COc1ccc(C(C)C)cc1-c1cn2c(-c3ccc(O)cc3)cnc2cn1,6.06
11,COc1ccc(-c2cnc3cnc(-c4cccc(OC(C)C)c4)cn23)cn1,24.2
12,Oc1ccc(-c2cnc3cnc(-c4ccc5cn[nH]c5c4)cn23)cc1,25
13,Cn1ncc2cccc(-c3cn4c(-c5ccc(O)cc5)cnc4cn3)c21,> 25
14,COc1ccc(-c2nnc3ccc(-c4c(OC)cccc4OC)cn23)cc1OC,> 25
15,Oc1ccc(-c2cnc3cnc(-c4cccc(C(F)(F)F)c4F)cn23)cc1,> 25
16,CCOc1cccc(-c2ccc3nnc(-c4ccc(OC)c(OC)c4)n3c2)c1,> 25
17,CC(C)c1cccc(-c2cn3c(-c4ccc(OC(F)(F)F)cc4)cnc3cn2)c1,> 25
18,Cc1c(-c2cn3c(-c4ccc(O)cc4)cnc3cn2)cnn1C,> 25
19,CN(C)Cc1cccc(-c2cn3c(-c4ccc(O)cc4)cnc3cn2)c1,24.6
20,CC(C)Oc1cccc(-c2ccc3nnc(-c4ccc5c(c4)CCO5)n3c2)c1,> 25
21,COc1ccc(-c2nnc3ccc(-c4cccc(OC(C)C)c4)cn23)cc1F,25
22,COc1ccc(-c2nnc3ccc(-c4ccc(N5CCN(C)CC5)nc4)cn23)cc1OC,> 25
23,NC(=O)Cc1cccc(-c2cn3c(-c4ccc(O)cc4)cnc3cn2)c1,> 25

row,SMILES,EC50 [µM]
1,Cn1nc(C(F)(F)F)cc1-c1cn2c(-c3ccc(O)cc3)cnc2cn1,> 25
2,COc1cc(-c2nnc3ccc(-c4cccc(C(C)C)c4)cn23)ccn1,> 25
3,COc1ccc(-c2cnc3cnc(-c4ccnc(OC)c4)cn23)cc1,> 25
4,COc1ccc(-c2nnc3ccc(-c4cccc(N)c4)cn23)cc1OC,> 25
5,COc1cc(-c2cn3c(-c4ccc(O)cc4)cnc3cn2)ccn1,> 25
6,Cc1cnc2cnc(-c3cccc(OC(C)C)c3)cn12,> 25
7,COc1ccc(-c2nnc3ccc(-c4cccc(C(C)C)c4)cn23)c(OC)c1,23.7
8,Cn1ncc2cc(-c3cn4c(-c5ccc(O)cc5)cnc4cn3)ccc21,21.4
9,Oc1ccc(-c2cnc3cnc(-c4ccc5[nH]ncc5c4)cn23)cc1,> 25
10,Oc1ccc(-c2cnc3cnc(-c4cnn(C5CCCC5)c4)cn23)cc1,> 25
11,CC(C)c1cccc(-c2ccc3nnc(-c4ccc5cn[nH]c5c4)n3c2)c1,> 25
12,CC(C)c1cccc(-c2ccc3nnc(-c4ccc(CO)cc4)n3c2)c1,> 25
13,COc1ccc(-c2nnc3ccc(-c4ccc(F)cc4)cn23)cc1OC,> 25
14,CC(C)c1cccc(-c2ccc3nnc(-c4cn[nH]c4)n3c2)c1,> 25
15,CC(C)c1cccc(-c2ccc3nnc(-c4ccncc4)n3c2)c1,> 25
16,COc1ccc(-c2nnc3ccc(-c4cccnc4OC)cn23)cc1OC,> 25
17,CC(C)Oc1cccc(-c2cn3c(-c4ccc(N)cc4)cnc3cn2)c1,21.3
18,COc1ccc(-c2nnc3ccc(-c4cccc(C#N)c4)cn23)cc1OC,> 25
19,COc1ccc(-c2cnc3cnc(-c4cccc(F)c4)cn23)cc1,> 25
20,CC(C)Oc1cccc(-c2ccc3nnc(-c4ccc(F)cc4)n3c2)c1,> 25
21,Cn1cc(-c2cn3c(-c4ccc(O)cc4)cnc3cn2)cn1,> 25
22,COc1ccc(-c2nnc3ccc(-c4cccc(F)c4)cn23)cc1OC,> 25
23,CC(C)c1cccc(-c2ccc3nnc(-c4ccc(S(N)(=O)=O)cc4)n3c2)c1,> 25

row,SMILES,EC50 [µM]
1,Oc1ccc(-c2cnc3cnc(-c4cnn(Cc5ccccc5)c4)cn23)cc1,> 25
2,COc1ccc(-c2cnc3cnc(-c4ccc(C(C)C)cc4)cn23)cc1,> 25
3,COc1ccc(-c2nnc3ccc(-c4ccc5cn[nH]c5c4)cn23)cc1OC,> 25
4,CC(C)Oc1cccc(-c2cn3c(-c4cnn(C)c4)cnc3cn2)c1,> 25
5,COc1cc(-c2cnc3cnc(-c4cccc(OC(C)C)c4)cn23)ccn1,> 25
6,Oc1ccc(-c2cnc3cnc(-c4ccnc(C(F)(F)F)c4)cn23)cc1,> 25
7,CS(=O)(=O)c1cncc(-c2cn3c(-c4ccc(O)cc4)cnc3cn2)c1,> 25
8,CC(C)Oc1cccc(-c2cn3c(-c4cncnc4)cnc3cn2)c1,> 25
9,CC(C)Oc1cccc(-c2cn3c(-c4ccc(CN)cc4)cnc3cn2)c1,24.2
10,COc1ccc(-c2nnc3ccc(-c4cn[nH]c4)cn23)cc1OC,> 25
11,COc1ccc(-c2nnc3ccc(-c4cccc(OC(C)C)c4)cn23)cc1,> 25
12,CC(C)Oc1cccc(-c2cn3c(-c4ccnn4C)cnc3cn2)c1,> 25
13,CC(C)c1cccc(-c2ccc3nnc(-c4ccc(N)cc4)n3c2)c1,> 25
14,COc1cccc(-c2ccc3nnc(-c4ccc(OC)c(OC)c4)n3c2)c1,> 25
15,CC(C)c1cccc(-c2ccc3nnc(-c4ccc(CN)cc4)n3c2)c1,> 25
16,CC(C)Oc1cccc(-c2cn3c(-c4ccc(CO)cc4)cnc3cn2)c1,25
17,CS(=O)(=O)Nc1cccc(-c2cn3c(-c4ccc(O)cc4)cnc3cn2)c1,> 25
18,Cn1ncc2c(-c3cn4c(-c5ccc(O)cc5)cnc4cn3)cccc21,19
19,COc1ccc(-c2ccc3nnc(-c4ccc(OC)c(OC)c4)n3c2)cn1,> 25
20,COc1ccc(-c2nnc3ccc(-c4cccc(OC(C)C)c4)cn23)cc1OC,> 25
21,Oc1ccc(-c2cnc3cnc(C4=CCOCC4)cn23)cc1,> 25
22,CCCOc1cc(-c2cn3c(-c4ccc(O)cc4)cnc3cn2)ccc1OC,25
23,Cc1nnc2ccc(-c3cccc(C(C)C)c3)cn12,> 25

row,SMILES,EC50 [µM]
1,COc1ccc(-c2nnc3ccc(-c4ccc5c(c4)CCO5)cn23)cc1OC,> 25
2,COc1ccc(-c2nnc3ccc(-c4ccc(O)nc4)cn23)cc1OC,> 25
3,Cn1nccc1-c1cn2c(-c3ccc(O)cc3)cnc2cn1,> 25
4,COc1ccc(-c2nnc3ccc(-c4ccc(C)nc4)cn23)cc1OC,> 25
5,Cn1cc(-c2cn3c(-c4ccc(O)cc4)cnc3cn2)ccc1=O,> 25
6,COCc1cccc(-c2nnc3ccc(-c4cccc(OC(C)C)c4)cn23)c1,> 25
7,COc1ccc(-c2cnc3cnc(-c4cccc(C#N)c4)cn23)cc1,> 25
8,COc1ccc(-c2nnc3ccc(-c4ccc(O)cc4)cn23)cc1OC,> 25
9,COc1ccc(-c2cnc3cnc(-c4cccc(CO)c4)cn23)cc1,> 25
10,COc1cccc(-c2nnc3ccc(-c4cccc(OC(C)C)c4)cn23)n1,12.7
11,CC(C)c1cccc(-c2ccc3nnc(-c4ccnc(C(F)(F)F)c4)n3c2)c1,> 25
12,Oc1ccc(-c2cnc3cnc(-c4cccc(-c5ccn[nH]5)c4)cn23)cc1,> 25
13,COc1ccc(-c2cnc3cnc(-c4ccnc(C(F)(F)F)c4)cn23)cc1,> 25
14,COc1ncc(-c2ccc3nnc(-c4ccc(OC)c(OC)c4)n3c2)cn1,> 25
15,CC(C)c1cccc(-c2ccc3nnc(-c4ccccn4)n3c2)c1,14
16,Cc1n[nH]c(C)c1-c1cn2c(-c3ccc(O)cc3)cnc2cn1,> 25
17,COc1cccc(-c2ccc3nnc(-c4ccc(OC)c(OC)c4)n3c2)n1,> 25
18,COc1ccc(-c2nnc3ccc(-c4cccc(CN)c4)cn23)cc1OC,> 25
19,Cn1cncc1-c1cn2c(-c3ccc(O)cc3)cnc2cn1,> 25
